Assay results from ChEMBL document CHEMBL1121966, “(2R*,3S*)-1-[125I]Iodo-2,3-bis(4-hydroxyphenyl)pentane ([125I]iodonorhexestrol) and (2R*,3S*)-1-[77Br]Bromo-2,3-bis(4-hydroxyphenyl)pentane ([77Br]bromonorhexestrol), two gamma-emitting estrogens that show receptor-mediated uptake by target tissues in vivo” (1982).

Experiments:
Rattus norvegicus [1] = species on record: Rattus norvegicus; assay: Percent injected dose per gram Ovaries at 1 hr; format: functional
Outline: (§1)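 Immature (25-day, ca. 50 g) Sprague-Dawley female rats received an iv injection (jugular or tail vein) of HPLC-purified tracer in ethanol plus 0.9% NaCl/rat serum 1:1. Doses were 2 μCi [125I]iodo tracer (≤15 pmol), or 2 μCi [77Br]bromo tracer (≤1.25 pmol) with 2 μCi 16α-[125I]iodoestradiol. Animals were killed at 1 h; blood and tissues were weighed and γ-counted. Blocking: coinjected unlabeled estradiol, 9 μg (iodo) or 18 μg (bromo). Mean ± SD.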

[2] = Muscle/blood distribution ratio was determined immature female rats at 1 hr with unlabeled estradiol; format: functional; outline: as §1
[3] = Esophagus/blood distribution ratio was determined in immature female rats at 1 hr with unlabeled estradiol; format: functional; outline: as §1
[4] = Lung/blood distribution ratio was determined in immature female rats at 1 hr; format: functional; outline: as §1
Rattus norvegicus [5] = species on record: Rattus norvegicus; assay: Percent injected dose per gram lung at 1 hr with unlabeled estradiol; format: functional
Outline: (§2)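 Same iv biodistribution in immature female rats, killed at 1 h, with unlabeled estradiol coinjected to block receptor uptake: 9 μg with [125I]iodonorhexestrol (3 rats), 18 μg with the [77Br]bromonorhexestrol/16α-[125I]iodoestradiol pair (5 rats). Tissue and blood radioactivity were counted as % injected dose/g and tissue-to-blood ratio.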

Rattus norvegicus [6] = species on record: Rattus norvegicus; assay: Percent injected dose per gram esophagus at 1 hr; format: functional; outline: as §1
Rattus norvegicus [7] = species on record: Rattus norvegicus; assay: Percent injected dose per gram esophagus at 1 hr with unlabeled estradiol; format: functional; outline: as §1
Rattus norvegicus [8] = species on record: Rattus norvegicus; assay: Percent injected dose per gram thyroid at 1 hr; format: functional, Thyroid gland
Outline: (§3)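 Immature (25 day) female Sprague-Dawley rats (ca. 50 g) were dosed iv (jugular or tail vein) in ethanol plus 0.9% NaCl/rat serum (1:1). Doses were 2 μCi of [125I]iodonorhexestrol (≤15 pmol/dose), or 2 μCi each of [77Br]bromonorhexestrol (≤1.25 pmol/dose) and 16α-[125I]iodoestradiol (2 pmol/dose). Rats were killed at 1, 3 or 6 h; blood and tissues were weighed and γ-counted. Thyroid weight assumed 0.005 g/100 g body weight. Mean ± SD.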

[9] = Esophagus/blood distribution ratio was determined in immature female rats at 1 hr; format: functional; outline: as §1
Rattus norvegicus [10] = species on record: Rattus norvegicus; assay: Percent injected dose per gram blood at 1 hr; format: functional; outline: as §1
Rattus norvegicus [11] = species on record: Rattus norvegicus; assay: Percent injected dose per gram Uterus at 1 hr; format: functional; outline: as §1
[12] = Liver/blood distribution ratio was determined in immature female rats at 1 hr; format: functional; outline: as §1
[13] = Solvolytic stability of compound was measured relative to p-hydroxyphenethyl bromide; format: functional, Rattus norvegicus
Rattus norvegicus [14] = species on record: Rattus norvegicus; assay: Percent injected dose per gram Uterus at 1 hr with unlabeled estradiol.; format: functional; outline: as §1
[15] = Kidney/blood distribution ratio was determined in immature female rats at 1 hr with unlabeled estradiol; format: functional; outline: as §1
[16] = Spleen/blood distribution ratio was determined in immature female rats at 1 hr with unlabeled estradiol; format: functional
[17] = Ovary/blood distribution ratio was determined in immature female rats at 1 hr; format: functional; outline: as §1
[18] = Thyroid/blood distribution ratio was determined in immature female rats at 1 hr with unlabeled estradiol; format: functional; outline: as §2
[19] = Tissue/blood distribution ratio was measured in immature female rats at 1h, unlabeled estradiol (18 microg) coinjected; format: functional
Outline: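 Immature female rats given iv [77Br]bromonorhexestrol with 16α-[125I]iodoestradiol (2 μCi each) plus 18 μg unlabeled estradiol coinjected; killed at 1 h. Tissue and blood were weighed and counted, and tissue-to-blood radioactivity ratios were computed; 5 animals, mean ± SD.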

Rattus norvegicus [20] = species on record: Rattus norvegicus; assay: Percent injected dose per gram liver at 1 hr with unlabeled estradiol; format: functional; outline: as §2
Rattus norvegicus [21] = species on record: Rattus norvegicus; assay: Percent injected dose per gram blood at 1 hr with unlabeled estradiol; format: functional; outline: as §1
[22] = Ovary/blood distribution ratio was determined in immature female rats at 1 hr with unlabeled estradiol; format: functional; outline: as §1
[23] = Kidney/blood distribution ratio was determined in immature female rats at 1 hr; format: functional; outline: as §1
[24] = Tissue/blood distribution ratio was measured in immature female rats at 1 hr; format: functional; outline: as §3
Rattus norvegicus [25] = species on record: Rattus norvegicus; assay: Percent injected dose per gram liver at 1 hr; format: functional; outline: as §3
[26] = Liver/blood distribution ratio was determined in immature female rats at 1 hr with unlabeled estradiol; format: functional; outline: as §1
Rattus norvegicus [27] = species on record: Rattus norvegicus; assay: Percent injected dose per gram Muscle at 1 hr; format: functional; outline: as §1
[28] = Uterus/blood distribution of compound was measured in immature female rats at 1 hr with unlabeled estradiol; format: functional; outline: as §2
Rattus norvegicus [29] = species on record: Rattus norvegicus; assay: Percent injected dose per gram kidney at 1 hr; format: functional; outline: as §1
[30] = Thyroid/blood distribution ratio was determined in immature female rats at 1 hr; format: functional; outline: as §3
Rattus norvegicus [31] = species on record: Rattus norvegicus; assay: Percent injected dose per gram spleen at 1 hr; format: functional; outline: as §3
Rattus norvegicus [32] = species on record: Rattus norvegicus; assay: Percent injected dose per gram kidney at 1 hr with unlabeled estradiol; format: functional; outline: as §1
[33] = Lung/blood distribution ratio was determined in immature female rats at 1 hr with unlabeled estradiol; format: functional; outline: as §1
Rattus norvegicus [34] = species on record: Rattus norvegicus; assay: Percent injected dose per gram Ovaries at 1 hr with unlabeled estradiol; format: functional; outline: as §1
Rattus norvegicus [35] = species on record: Rattus norvegicus; assay: Percent injected dose per gram lung at 1 hr; format: functional; outline: as §3
Rattus norvegicus [36] = species on record: Rattus norvegicus; assay: Percent injected dose per gram Muscle at 1 hr with unlabeled estradiol; format: functional; outline: as §1
[37] = Spleen/blood distribution ratio was determined immature female rats at 1 hr; format: functional; outline: as §3
Rattus norvegicus [38] = species on record: Rattus norvegicus; assay: Percent injected dose per gram spleen at 1 hr with unlabeled estradiol; format: functional; outline: as §2
[39] = Uterus/blood distribution ratio was measured in immature female rats at 1 hr; format: functional; outline: as §3
Rattus norvegicus [40] = species on record: Rattus norvegicus; assay: Percent injected dose per gram thyroid at 1 hr with unlabeled estradiol; format: functional, Thyroid gland; outline: as §2

SMILES: CC[C@H](c1ccc(O)cc1)[C@@H](CI)c1ccc(O)cc1
- Injected dose (Rattus norvegicus [1]): 4.8%
- Ratio [2]: 1.9
- Ratio [3]: 3.6
- Ratio [4]: 1.1
- Injected dose (Rattus norvegicus [5]): 1.8%
- Injected dose (Rattus norvegicus [6]): 8.3%
- Injected dose (Rattus norvegicus [7]): 5.4%
- Injected dose (Rattus norvegicus [8]): 619%
- Ratio [9]: 6.3
- Injected dose (Rattus norvegicus [10]): 1.3%
- Injected dose (Rattus norvegicus [11]): 15.7%
- Ratio [12]: 1
- 1/krel [13]: 0.71
- Injected dose (Rattus norvegicus [14]): 4.9%
- Ratio [15]: 1.2
- Ratio [16]: 0.9
- Ratio [17]: 3.7
- Ratio [18]: 278.4
- Ratio [19]: 1
- Injected dose (Rattus norvegicus [20]): 2.5%
- Injected dose (Rattus norvegicus [21]): 1.5%
- Ratio [22]: 3.2
- Ratio [23]: 1.4
- Ratio [24]: 1
- Injected dose (Rattus norvegicus [25]): 2%
- Ratio [26]: 1.6
- Injected dose (Rattus norvegicus [27]): 1.6%
- Ratio [28]: 3.3
- Injected dose (Rattus norvegicus [29]): 1.8%
- Ratio [30]: 494.8
- Injected dose (Rattus norvegicus [31]): 1.2%
- Injected dose (Rattus norvegicus [32]): 1.9%
- Ratio [33]: 1.2
- Injected dose (Rattus norvegicus [34]): 4.9%
- Injected dose (Rattus norvegicus [35]): 1.4%
- Injected dose (Rattus norvegicus [36]): 2.7%
- Ratio [37]: 0.9
- Injected dose (Rattus norvegicus [38]): 1.3%
- Ratio [39]: 11.3
- Injected dose (Rattus norvegicus [40]): 474.5%
